Measured values taken from ChEMBL document CHEMBL3044755, “5-Methyl-1,2,3-thiadiazoles synthesized via ugi reaction and their fungicidal and antiviral activities” (J Agric Food Chem, 2010).

Legend:
Rhizoctonia solani = assay: Fungicidal activity against Rhizoctonia solani at 50 ug/ml by growth inhibition method; format: functional; conditions: read-out: GI
Summary of the method: (§1)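 Mycelial growth inhibition on potato dextrose agar. The panel covered Alternaria solani, Botrytis cinerea, Cercospora arachidicola, C. beticola, Colletotrichum lagenarium, Fusarium oxysporum, Gibberella zeae, Puccinia triticina, Phytophthora infestans, Physalospora piricola, Pellicularia sasakii and Rhizoctonia solani.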

Puccinia triticina = assay: Fungicidal activity against Puccinia triticina at 50 ug/ml by growth inhibition method; format: functional; conditions: read-out: GI; summary of the method: as §1
Thanatephorus cucumeris = assay: Fungicidal activity against Thanatephorus cucumeris at 50 ug/ml by growth inhibition method; format: functional; conditions: read-out: GI; summary of the method: as §1
[1] = tested on: Botryosphaeria berengeriana; assay: Fungicidal activity against Botryosphaeria berengeriana at 50 ug/ml by growth inhibition method; format: functional; conditions: read-out: GI; summary of the method: as §1
Phytophthora infestans = assay: Fungicidal activity against Phytophthora infestans at 50 ug/ml by growth inhibition method; format: functional; conditions: read-out: GI; summary of the method: as §1
Fusarium graminearum = assay: Fungicidal activity against Fusarium graminearum at 50 ug/ml by growth inhibition method; format: functional; conditions: read-out: GI; summary of the method: as §1
Colletotrichum lagenaria = assay: Fungicidal activity against Colletotrichum lagenaria at 50 ug/ml by growth inhibition method; format: functional; conditions: read-out: GI; summary of the method: as §1
Cercospora beticola = assay: Fungicidal activity against Cercospora beticola at 50 ug/ml by growth inhibition method; format: functional; conditions: read-out: GI; summary of the method: as §1
Mycosphaerella arachidis = assay: Fungicidal activity against Mycosphaerella arachidis at 50 ug/ml by growth inhibition method; format: functional; conditions: read-out: GI; summary of the method: as §1
Alternaria solani = assay: Fungicidal activity against Alternaria solani at 50 ug/ml by growth inhibition method; format: functional; conditions: read-out: GI; summary of the method: as §1
Nicotiana tabacum [2] = assay: Induction of systemic acquired resistance activity in TMV infected-Nicotiana tabacum (tobacco) leaves at 50 ug/ml; format: functional
Summary of the method: (§2)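 Tobacco/TMV system used for systemic acquired resistance induction. Inhibition ratio calculated from mean lesion numbers on inoculated leaves relative to corresponding control. Tiadinil and ribavirin run as controls.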

Nicotiana tabacum [3] = assay: Phytotoxicity against Nicotiana tabacum (tobacco) plant; format: organism-based; conditions: in vivo
Nicotiana tabacum [4] = assay: Induction of systemic acquired resistance activity in TMV infected-Nicotiana tabacum (tobacco) leaves at 100 ug/ml; format: functional; summary of the method: as §2
Tobacco mosaic virus [5] = assay: In vivo antiviral activity against Tobacco mosaic virus (TMV) infected tobacco leaves assessed as inactivation effect at 100 ug/ml co-treated with virus for 30 min before inoculation onto leaves measured at 2-3 days after viral challenge; format: functional
Summary of the method: (§3)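 TMV (5.88 10-2 μg/mL) mixed with equal volume of compound solution for 30 min, then rubbed onto upper three leaves of six-leaf tobacco; solvent on lower three leaves as control. Lesions counted 2-3 days later, three repetitions. Inhibition (%) = (CK − A)/CK × 100 from mean lesion counts.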

Tobacco mosaic virus [6] = assay: In vivo antiviral activity against Tobacco mosaic virus (TMV) infected tobacco leaves assessed as inactivation effect at 500 ug/ml co-treated with virus for 30 min before inoculation onto leaves measured at 2-3 days after viral challenge; format: functional; summary of the method: as §3
Tobacco mosaic virus [7] = assay: In vivo antiviral activity against Tobacco mosaic virus (TMV) infected tobacco leaves assessed as curative effect at 100 ug/ml treated after viral inoculation measured at 2-3 days after viral challenge; format: functional
Summary of the method: (§4)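 Curative test: whole six-leaf tobacco leaves rubbed with TMV (5.88 10-2 μg/mL), dried in greenhouse, then compound smeared on upper three leaves and solvent on lower three as control. Local lesions scored 2-3 days after inoculation, three repetitions. Inhibition (%) = (CK − A)/CK × 100 on mean lesion numbers.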

Tobacco mosaic virus [8] = assay: In vivo antiviral activity against Tobacco mosaic virus (TMV) infected tobacco leaves assessed as curative effect at 500 ug/ml treated after viral inoculation measured at 2-3 days after viral challenge; format: functional; summary of the method: as §4
Tobacco mosaic virus [9] = assay: In vivo antiviral activity against Tobacco mosaic virus (TMV) infected tobacco leaves assessed as protective effect at 100 ug/ml treated 12 hr before viral inoculation measured at 2-3 days after viral challenge; format: functional
Summary of the method: (§5)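 Six-leaf tobacco; compound solution smeared over whole leaves, dried in greenhouse, then after 12 h TMV (5.88 10-2 μg/mL) rubbed onto upper three leaves, with solvent on lower three leaves as control. Local lesions counted 2-3 days post-inoculation, three repetitions. Inhibition (%) = (CK − A)/CK × 100 from mean lesion numbers.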

Tobacco mosaic virus [10] = assay: In vivo antiviral activity against Tobacco mosaic virus (TMV) infected tobacco leaves assessed as protective effect at 500 ug/ml treated 12 hr before viral inoculation measured at 2-3 days after viral challenge; format: functional; summary of the method: as §5
Tobacco mosaic virus [11] = assay: In vitro antiviral activity against Tobacco mosaic virus (TMV) infected tobacco leaves at 100 ug/ml; format: functional
Tobacco mosaic virus [12] = assay: In vitro antiviral activity against Tobacco mosaic virus (TMV) infected tobacco leaves at 500 ug/ml; format: functional
Fusarium oxysporum = assay: Fungicidal activity against Fusarium oxysporum at 50 ug/ml by growth inhibition method; format: functional; conditions: read-out: GI; summary of the method: as §1
Botrytis cinerea = assay: Fungicidal activity against Botryotinia fuckeliana at 50 ug/ml by growth inhibition method; format: functional; conditions: read-out: GI; summary of the method: as §1
Tobacco mosaic virus [13] = assay: In vitro antiviral activity against Tobacco mosaic virus (TMV) infected tobacco leaves at 200 ug/ml; format: functional

Row | SMILES | inhibition of growth at 50 µg/mL (Rhizoctonia solani) | inhibition of growth at 50 µg/mL (Thanatephorus cucumeris) | inhibition of growth at 50 µg/mL [1] | inhibition of growth at 50 µg/mL (Phytophthora infestans) | inhibition of growth at 50 µg/mL (Fusarium graminearum) | inhibition of growth at 50 µg/mL (Colletotrichum lagenaria) | inhibition of growth at 50 µg/mL (Cercospora beticola) | inhibition of growth at 50 µg/mL (Mycosphaerella arachidis) | inhibition of growth at 50 µg/mL (Alternaria solani) | Activity (Nicotiana tabacum [2]) | Activity (Nicotiana tabacum [3]) | Activity (Nicotiana tabacum [4]) | Activity (Tobacco mosaic virus [5]) | Activity (Tobacco mosaic virus [6]) | Activity (Tobacco mosaic virus [9]) | Activity (Tobacco mosaic virus [10]) | inhibition at 500 µg/mL (Tobacco mosaic virus [12]) | inhibition of growth at 50 µg/mL (Fusarium oxysporum) | inhibition of growth at 50 µg/mL (Botrytis cinerea) | inhibition at 200 µg/mL (Tobacco mosaic virus [13]) | further results
1 | Cc1ccc(N(C(=O)c2nnsc2C)C(C(=O)NC2CCCCC2)c2cccc(O)c2)cc1F (configuration not stated) | 30% | 0% | 0% | 6% | 14% | 0% | 25% | 0% | 0% | 32% | Non-toxic | 76% | 44% | 67% | 43% | 44% | 48% | – | – | – | inhibition of growth at 50 µg/mL (Puccinia triticina): 0%; Activity (Tobacco mosaic virus [7]): 23%; Activity (Tobacco mosaic virus [8]): 57%; inhibition at 100 µg/mL (Tobacco mosaic virus [11]): 25%
2 | Cc1ccc(N(C(=O)c2nnsc2C)C(C(=O)NC(C)C)c2ccccc2F)cc1F (configuration not stated) | 15% | 0% | 0% | 44% | 27% | 14% | 13% | 0% | 38% | 59% | Non-toxic | 7% | 73% | 74% | 27% | 60% | 46% | – | – | – | inhibition of growth at 50 µg/mL (Puccinia triticina): 0%; Activity (Tobacco mosaic virus [7]): 47%; Activity (Tobacco mosaic virus [8]): 60%; inhibition at 100 µg/mL (Tobacco mosaic virus [11]): 16%
3 | Cc1ccc(N(C(=O)c2nnsc2C)C(C(=O)NC(C)C)c2ccc(O)cc2)cc1Cl (configuration not stated) | – | 65% | 36% | 23% | 20% | 10% | 17% | 17% | 37% | 23% | Non-toxic | 41% | 50% | 64% | 8% | 36% | 4% | 23% | 76% | 0% | –
4 | Cc1ccc(N(C(=O)c2nnsc2C)C(C(=O)NC(C)C)c2ccc(Cl)cc2)cc1Cl (configuration not stated) | – | 60% | 47% | 19% | 4% | 7% | 9% | 21% | 37% | – | – | – | – | – | – | – | 32% | 26% | 76% | 25% | –
5 | Cc1ccc(N(C(=O)c2nnsc2C)C(C(=O)NC(C)C)c2ccc(F)cc2)cc1Cl (configuration not stated) | – | 63% | 36% | 5% | 27% | 17% | 25% | 13% | 42% | – | – | – | – | – | – | – | 19% | 14% | 70% | 14% | –
6 | Cc1cccc(C(C(=O)NC2CCCCC2)N(C(=O)c2nnsc2C)c2ccc(C)c(F)c2)c1 (configuration not stated) | 37% | 0% | 0% | 1% | 36% | 0% | 25% | 0% | 6% | 40% | Non-toxic | 54% | 38% | 69% | 10% | 8% | 29% | – | – | – | inhibition of growth at 50 µg/mL (Puccinia triticina): 0%; Activity (Tobacco mosaic virus [7]): 29%; Activity (Tobacco mosaic virus [8]): 38%; inhibition at 100 µg/mL (Tobacco mosaic virus [11]): 44%
7 | Cc1ccc(N(C(=O)c2nnsc2C)C(C(=O)NC(C)C)c2ccccc2Cl)cc1Cl (configuration not stated) | – | 72% | 27% | 23% | 23% | 13% | 25% | 21% | 49% | – | – | – | – | – | – | – | 8% | 23% | 76% | 3% | –
8 | Cc1ccc(N(C(=O)c2nnsc2C)C(C(=O)NC(C)C)c2ccc([N+](=O)[O-])cc2)cc1Cl (configuration not stated) | – | 60% | 33% | 21% | 4% | 4% | 9% | 17% | 39% | – | – | – | – | – | – | – | 19% | 23% | 79% | 14% | –
9 | Cc1ccc(C(C(=O)NC(C)C)N(C(=O)c2nnsc2C)c2ccc(C)c(Cl)c2)cc1 (configuration not stated) | – | 60% | 37% | 0% | 0% | 11% | 9% | 33% | 34% | – | – | – | – | – | – | – | 21% | 19% | 79% | 11% | –
